# UCH37 inh – inhibitors of human UCH37 deubiquitinase, primary screen, biochemical, Ub-AMC cleavage, fluorescence; purified proteasome/UCH37; Ubiquitin carboxyl-terminal hydrolase isozyme L5 (Homo sapiens), Q9Y5K5; AID 588478, 2011; 0.33% of 330,000 active; inhibition, % (concentration not given with the values);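 active means mean inhibition over replicate wells above about 20%, limit read from the data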;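 further: 0% = compound-free wells with enzyme and 100% = wells lacking proteasome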
# Target sequence (Q9Y5K5 whole entry, looked up): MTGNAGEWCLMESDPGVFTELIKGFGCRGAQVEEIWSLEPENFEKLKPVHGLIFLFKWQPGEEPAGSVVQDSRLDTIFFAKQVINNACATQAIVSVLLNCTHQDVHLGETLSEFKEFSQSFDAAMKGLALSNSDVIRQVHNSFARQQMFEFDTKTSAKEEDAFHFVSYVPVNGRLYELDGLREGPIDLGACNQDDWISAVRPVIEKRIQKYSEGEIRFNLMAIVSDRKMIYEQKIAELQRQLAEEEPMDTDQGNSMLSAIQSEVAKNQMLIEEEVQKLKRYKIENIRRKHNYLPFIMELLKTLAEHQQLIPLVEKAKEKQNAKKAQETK
#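 Signal – fluorescence, ex 355 nm, em 460 nm · System – Proteasome-bound UCH37 · Input – 0.15 nM proteasome as dispensed · Timing – 30 min preincubation with enzyme, 25 min cleavage at room temperature · Read-out basis – percent inhibition of cleavage signal versus uninhibited and no-proteasome wells · Medium – Tris-HCl pH 7.4 with ATP-MgCl2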
# Rtt109 Vps75 – inhibitors of C. albicans Rtt109/Vps75 HAT, primary screen, biochemical, ThioGlo CoA-SH fluorescence, plate reader. purified Rtt109/Vps75, 4 h. inhibition, % at 34.9 µM. 0.16% of 330,000 active;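 active means inhibition of at least 50% in every replicate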
# ALR inh – inhibitors of human ALR sulfhydryl oxidase, primary screen, biochemical, H2O2 detection, HRP-luminol luminescence, single point; AID 485317, 2010; 3.8% of 290,000 active; FAD-linked sulfhydryl oxidase ALR (Homo sapiens), P55789; purified ALR, DTT oxidation; inhibition, % (no concentration beside the values);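 active means mean replicate inhibition above about 79%, with every replicate also reaching it, limit read from the data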
# Target sequence (P55789 whole entry, looked up): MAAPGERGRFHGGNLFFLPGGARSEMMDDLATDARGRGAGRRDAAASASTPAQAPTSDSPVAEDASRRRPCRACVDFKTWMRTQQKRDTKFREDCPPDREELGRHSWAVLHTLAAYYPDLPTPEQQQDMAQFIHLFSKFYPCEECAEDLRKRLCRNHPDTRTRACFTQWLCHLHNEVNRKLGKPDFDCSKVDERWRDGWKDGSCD
# HDAC3 inh – HDAC3 deacetylase inhibitors, primary screen, biochemical, fluorescence, cell-free homogeneous; recombinant HDAC3, fluorogenic peptide/trypsin coupled; inhibition, % at 8.3 µM; 0.15% of 320,000 active; in the data active means inhibition above about 26%, passing the limit was not always enough
# M18AAP inhibitor – PfM18AAP inhibitors, malaria aminopeptidase, primary screen, biochemical, QFRET, recombinant enzyme. M18 aspartyl aminopeptidase (Plasmodium falciparum 3D7). H-Glu-NHMec fluorogenic cleavage. inhibition, % at 7.35 µM. 1.2% of 290,000 active;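 active means inhibition above the campaign mean inhibition over all tested compounds plus 3 SD, cut at about 28% in these data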;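 further: 0% = plate median of test compound wells and 100% = 2 mM ZnCl2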
# FAS-TE inh – FAS thioesterase domain inhibitors, primary screen, biochemical, fluorescence intensity, uHTS. Fatty acid synthase (Homo sapiens), P49327. recombinant FAS-TE, OMFH fluorogenic substrate, fluorescence endpoint. inhibition, % at 15 µM. 0.67% of 360,000 active. AID 602261, 2012;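 active means compounds whose normalised, plate-corrected inhibition of enzyme fluorescence in the single-dose primary screen is 50% or more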;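 further: 0% = DMSO with enzyme and 100% = substrate without enzyme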
# The depositor's hits bear a star; i = inactive; ? = inconclusive; nt = no result shown. An excerpt weighted towards active compounds, which were near 4.6% of everything screened.
SMILES,UCH37 inh,Rtt109 Vps75,ALR inh,HDAC3 inh,M18AAP inhibitor,FAS-TE inh
COc1ccc(C2C(C(C)=O)=C(O)C(=O)N2c2ccc(O)cc2)cc1 (centres undefined),7,1,88*,-2,5,-11
NC(=S)NNc1cc(Cl)cc(Cl)c1,2,-3,97*,-4,10,-2
CCOc1ccc(N2CC(C(=O)Nc3ccccc3OC)CC2=O)cc1 (centres undefined),4,-1,-11,1,-7,-7
O=C(N/N=C/c1cccnc1)c1ccc(O)cc1,nt,-13,3,-2,0,-4
CC(=NOC(=O)C1CC1)C1CC1c1ccc(F)cc1 (centres undefined),1,nt,nt,nt,nt,nt
CC(C)C[C@@]12C(=O)N(c3cccc(Br)c3)C(=O)N1[C@H](c1ccc(F)cc1)[C@@H]1C(=O)N(C3CCCCC3)C(=O)[C@@H]12,5,1,3,4,nt,86*
CC12CCC(CC1=NO)C2(C)C (centres undefined),1,nt,nt,nt,nt,nt
Cc1ccc(C(C(=O)NC2CCCC2)N(C(=O)Cc2cccs2)c2ccc3c(c2)OCCO3)cc1 (centres undefined),4,-1,-1,1,2,61*
CCC1C/C(=C\c2cc(OC)c(OC)cc2OC)C(=O)/C(=C/c2cc(OC)c(OC)cc2OC)C1 (centres undefined),-1,nt,-16,?,14,17
Cc1ccnc(NC(=O)c2ccc(NC(=O)CC3SC(N4CCCC4)=NC3=O)cc2)c1 (centres undefined),1,3,42,2,nt,-4
O=[N+]([O-])c1ccc(NN=Cc2ccccc2O)cc1,-1,nt,nt,nt,nt,nt
CCN(Cc1ccccc1)c1ccc(C=NNS(=O)(=O)c2cccc([N+](=O)[O-])c2)cc1,2,nt,nt,nt,nt,nt
COc1ccc(-c2oc3c(CC=C(C)C)c(O[C@@H]4O[C@H](CO)[C@@H](O)[C@H](O)[C@H]4O)cc(O)c3c(=O)c2O[C@@H]2O[C@@H](C)[C@H](O)[C@@H](O)[C@H]2O)cc1,3,nt,17,8,7,nt
N/C(=N\OC(=O)Cc1ccc([N+](=O)[O-])cc1)c1cccc(Br)c1,nt,8,99*,2,2,-13
O=C(N/N=C/c1ccncc1)c1cccc(S(=O)(=O)Nc2ccc(Cl)cc2)c1,nt,19,-4,-2,33*,-3
N=c1c[n+](N2CCOCC2)[n-]o1,2,56*,5,3,-5,-2
COc1ccc(OC)c(NC(=O)CCN2CCN(c3ccccc3)CC2)c1,0,3,92*,-9,-5,5
Clc1ccc(N2CCN(N=Cc3ccncc3)CC2)cc1,4,nt,nt,nt,nt,nt
Cc1ccc(C(C)C)cc1OCC(=O)NN=Cc1ccc2c(c1)OCCO2,4,nt,nt,nt,nt,nt
CC1SC(=NC(=O)c2ccncc2)NC1=O (centres undefined),1,-3,90*,16,-5,-4
O=C(NC(=S)N1CCN(c2ccccc2)CC1)c1c(F)cccc1F,2,-1,99*,-2,7,-1
CC(=NNC(=O)CCn1nnc2ccccc21)c1cccs1,4,nt,nt,nt,nt,nt
N#CCC(=O)Nc1ccc(C(=O)OCC(=O)N(Cc2ccccc2)C2CCS(=O)(=O)C2)cc1 (centres undefined),5,-3,100*,-1,2,-4
O=C(O)COc1ccccc1C=NNC(=O)c1cccc(S(=O)(=O)Nc2cccc(Cl)c2)c1,6,nt,nt,nt,nt,nt
S=C(NN=Cc1ccccc1)N1CCOCC1,6,nt,nt,nt,nt,nt
SMILES,UCH37 inh,Rtt109 Vps75,ALR inh,HDAC3 inh,M18AAP inhibitor,FAS-TE inh
CC(NC(=O)c1ccco1)C(c1cccs1)N1CCN(c2ccccc2F)CC1 (centres undefined),3,-5,5,8,1,4
CC(C)N1C(=O)C2C(c3ccccc3O)NC(C)(C(=O)O)C2C1=O (centres undefined),5,23,89*,1,nt,-4
Cc1nonc1OCCn1c([N+](=O)[O-])cnc1C,5,53*,-4,6,-1,-8
CC1(C)C2(C#N)C(N)=NC3(OCCO3)C12C#N (centres undefined),3,5,100*,-11,-6,-4
CC[n+]1c(C)sc2c(C)cc(C)cc21,1,114*,16,-1,20,-10
Cc1ccc(NC(=O)OCCN2CCN(Cc3ccccc3)CCC2=O)cc1,3,1,92*,3,-2,-8
Cc1nnc(NC(=O)CSc2nnc(CNC(=O)c3ccc(S(=O)(=O)N(C)C)cc3)o2)s1,-2,-6,0,0,28,-3
O=[N+]([O-])c1ccc(NC(=S)NC(=NCS(=O)(=O)c2ccccc2)c2ccccc2)cc1,6,nt,nt,nt,nt,nt
CSc1ccccc1NC(=O)Cn1ccsc1=N,0,-8,-5,-7,-6,-4
COCCn1c(CCc2ccccc2)n[nH]c1=S,2,-7,85*,3,16,-3
O=c1c(Cl)c(O)c2cccc3c4ccccc4n1c23,i,-21,99*,6,-2,-6
Cc1ccc(S(=O)(=O)NN=Cc2ccc(Cl)c([N+](=O)[O-])c2)cc1,4,nt,nt,nt,nt,nt
O=C(Nc1nc(-c2cccs2)cs1)c1ccc(Cl)s1,-7,10,97*,-1,0,28
CCC(=NNc1ccccc1)c1cnnc(-c2ccccc2)n1,8,nt,nt,nt,nt,nt
CN1CCC(=C2c3ccccc3C(O)c3ccccc32)CC1 (centres undefined),1,9,nt,-2,-3,-5
CCCOc1ccc(C2/C(=C(/O)c3ccccc3)C(=O)C(=O)N2CCCN(C)C)cc1OC (centres undefined),4,nt,-17,-5,5,-9
CCOC(=O)/C=C1\CC(C(=O)OCC)Oc2ccccc21 (centres undefined),0,-6,nt,nt,nt,-7
COc1ccccc1NC(NC(=O)c1cccnc1)C(Cl)(Cl)Cl (centres undefined),8,6,88*,-4,2,4
Nc1nonc1-n1nnc(C(=O)NN=Cc2ccccc2F)c1CN1CCOCC1,0,nt,nt,nt,nt,nt
CCN(CC)c1ccc2cc(C(C)=O)c(=O)oc2c1,10,-9,0,13,-7,-60
Cc1ccc(C(=O)NN=C/C=C/c2ccc(Br)cc2)cn1,4,nt,nt,nt,nt,nt
CC(=NN1CCN(c2ccccn2)CC1)c1ccc([N+](=O)[O-])cc1,4,nt,nt,nt,nt,nt
CNc1nc2c3ccccc3n(C(C)=O)c2s1,4,-1,nt,6,12,-2
O=S(=O)(Nc1ccc(Cl)nn1)c1ccccc1,4,2,-8,4,-2,-4
COc1cccc(NC(=O)CSc2nnc(Cc3ccc(C)cc3)c(=O)n2N)c1,0,13,99*,4,nt,5
CCc1ccc(NC(=O)CSc2nc3ccsc3c(=O)n2CCC(=O)O)cc1,0,0,2,6,-6,-2
COc1cc([N+](=O)[O-])cc(C=NNC(=O)C(C)Nc2ccccc2C)c1O (centres undefined),20*,nt,nt,nt,nt,nt
COc1cc(/C=N/NC(=S)Nc2cccc(C(=O)O)c2)ccc1O,nt,2,99*,8,20,-8
CC/C(=C(\c1ccc(O)cc1)c1ccc(OCCN(C)C)cc1)c1ccccc1,2,30,97*,11,6,16

# Screening data: PubChem, several laboratories
